Measured values reported in ChEMBL document CHEMBL2010740, “Synthesis and evaluation of 2-amido-3-carboxamide thiophene CB₂ receptor agonists for pain management” (Bioorg Med Chem Lett, 2012).

Columns and labels:
Rattus norvegicus = test: Neurotoxicity in rat assessed as decrease in spontaneous locomotory activity at 1 umol/kg, ip after 30 mins; format: toxicity, organism-based; parameters: scale not given: the % may be the effect or the level left; conditions: in vivo, 0.5 h
How it was run: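 Given intraperitoneally 30 min before testing; horizontal locomotor activity was recorded and compared across doses.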

Cannabinoid receptor 1 [1] = target: Cannabinoid receptor 1 (Homo sapiens, UniProt P21554); test: Displacement of [3H]CP-55940 from human recombinant CB1 receptor expressed in CHO cells after 90 mins; format: cell-based
Cannabinoid receptor 1 (Homo sapiens, UniProt P21554), sequence (P21554 whole entry): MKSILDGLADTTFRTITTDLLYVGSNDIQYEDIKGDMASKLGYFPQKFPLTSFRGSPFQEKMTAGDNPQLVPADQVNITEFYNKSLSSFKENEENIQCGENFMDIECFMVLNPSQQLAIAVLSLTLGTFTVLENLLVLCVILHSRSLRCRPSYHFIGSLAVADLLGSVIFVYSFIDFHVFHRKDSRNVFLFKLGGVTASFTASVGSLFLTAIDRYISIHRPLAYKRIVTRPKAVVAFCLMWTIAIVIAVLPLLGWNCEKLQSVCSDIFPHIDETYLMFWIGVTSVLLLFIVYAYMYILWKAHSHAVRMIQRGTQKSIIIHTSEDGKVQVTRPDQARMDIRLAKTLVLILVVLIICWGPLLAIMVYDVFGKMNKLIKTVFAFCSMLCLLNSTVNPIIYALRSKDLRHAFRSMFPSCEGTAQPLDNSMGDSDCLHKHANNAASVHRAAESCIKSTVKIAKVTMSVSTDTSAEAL
How it was run: (§1)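 Competitive binding: [³H]CP-55,940 displaced from membranes of HEK 293 cells stably transfected with human or rat CB₂, or CHO cells stably transfected with human or rat CB₁. Reported as pKi. Determinations >2 (duplicate of duplicate).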

Cannabinoid receptor 2 [2] = target: T1, Cannabinoid receptor 2 (Rattus norvegicus, UniProt Q9QZN9); test: Displacement of [3H]CP-55940 from rat recombinant CB2 receptor expressed in HEK293 cells after 90 mins; format: cell-based; how it was run: as §1
T1 sequence (Q9QZN9 whole entry): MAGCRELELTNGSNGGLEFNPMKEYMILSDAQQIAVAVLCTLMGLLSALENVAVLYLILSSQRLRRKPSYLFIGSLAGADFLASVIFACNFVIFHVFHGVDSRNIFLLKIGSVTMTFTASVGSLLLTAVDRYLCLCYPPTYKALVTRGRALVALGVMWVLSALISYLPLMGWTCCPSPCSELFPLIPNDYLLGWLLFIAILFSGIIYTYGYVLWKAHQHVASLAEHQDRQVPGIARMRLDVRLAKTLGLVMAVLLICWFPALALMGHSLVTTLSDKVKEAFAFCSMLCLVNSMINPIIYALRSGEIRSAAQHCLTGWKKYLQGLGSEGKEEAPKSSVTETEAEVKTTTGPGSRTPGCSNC

Cannabinoid receptor 2 [3] = target: T2, Cannabinoid receptor 2 (Homo sapiens, UniProt P34972); test: Displacement of [3H]CP-55940 from human recombinant CB2 receptor expressed in HEK293 cells after 90 mins; format: cell-based; how it was run: as §1
T2 sequence (P34972 whole entry): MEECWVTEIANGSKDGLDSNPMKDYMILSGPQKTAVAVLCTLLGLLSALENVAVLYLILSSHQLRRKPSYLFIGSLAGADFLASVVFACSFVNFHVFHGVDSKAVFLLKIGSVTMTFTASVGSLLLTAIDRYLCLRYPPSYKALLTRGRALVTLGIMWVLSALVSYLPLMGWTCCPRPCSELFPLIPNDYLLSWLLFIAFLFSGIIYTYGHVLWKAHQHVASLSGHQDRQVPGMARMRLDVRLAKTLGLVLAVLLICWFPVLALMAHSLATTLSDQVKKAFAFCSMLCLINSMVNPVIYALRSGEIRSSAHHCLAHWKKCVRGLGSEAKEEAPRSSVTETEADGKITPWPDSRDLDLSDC

Cannabinoid receptor 1 [4] = target: Cannabinoid receptor 1 (Rattus norvegicus, UniProt P20272); test: Displacement of [3H]CP-55940 from rat recombinant CB1 receptor expressed in CHO cells after 90 mins; format: cell-based; how it was run: as §1
Cannabinoid receptor 1 (Rattus norvegicus, UniProt P20272), sequence (P20272 whole entry): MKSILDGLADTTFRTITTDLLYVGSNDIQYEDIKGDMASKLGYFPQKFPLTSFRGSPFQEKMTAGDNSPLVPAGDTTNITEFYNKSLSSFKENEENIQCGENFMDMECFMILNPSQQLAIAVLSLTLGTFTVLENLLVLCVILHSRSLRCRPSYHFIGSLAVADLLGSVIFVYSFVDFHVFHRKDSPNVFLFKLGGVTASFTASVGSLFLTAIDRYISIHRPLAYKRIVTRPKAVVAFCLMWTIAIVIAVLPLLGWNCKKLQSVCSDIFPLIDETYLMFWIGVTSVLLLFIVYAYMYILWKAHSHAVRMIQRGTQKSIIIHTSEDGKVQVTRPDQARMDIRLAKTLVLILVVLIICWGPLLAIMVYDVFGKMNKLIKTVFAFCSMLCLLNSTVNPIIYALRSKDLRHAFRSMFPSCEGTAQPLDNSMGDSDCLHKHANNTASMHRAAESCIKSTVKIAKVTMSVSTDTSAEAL

Cannabinoid receptor 2 [5] = target: T2, Cannabinoid receptor 2; test: Agonist activity at human recombinant CB2 receptor expressed in HEK293 cells assessed as inhibition of forskolin-induced cAMP production after 20 mins by ELISA; format: functional, cell-based
How it was run: (§2)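 cAMP assay in HEK 293 cells stably expressing the relevant CB receptor, with a fixed concentration of forskolin. cAMP was quantified by ELISA. Activation is given as percent of the CP-55,940 control response.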

Cannabinoid receptor 2 [6] = target: T2, Cannabinoid receptor 2; test: Agonist activity at human recombinant CB2 receptor expressed in HEK293 cells co-expressing chimeric Gaq/o protein by FLIPR assay; format: functional, cell-based
How it was run: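 FLIPR functional assay in HEK 293 cells stably co-expressing chimeric Gαq/o protein and the CB receptor. Net peak evoked response was compared with the peak response to CP-55,940.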

Cannabinoid receptor 2 [7] = target: T1, Cannabinoid receptor 2; test: Agonist activity at rat recombinant CB2 receptor expressed in HEK293 cells assessed as inhibition of forskolin-induced cAMP production after 20 mins by ELISA; format: functional, cell-based; how it was run: as §2
[8] = Plasma protein binding in human; format: ADME, cell-free; conditions: read-out: PPB (converted)
[9] = Plasma protein binding in rat; format: ADME, cell-free; conditions: read-out: PPB (converted)

O=C(CCCN1CCC(O)(c2ccc(Cl)cc2)CC1)c1ccc(F)cc1 [HALOPERIDOL]
Activity (Rattus norvegicus): 68%

COCCNC(=O)c1c(NC(=O)C23CC4CC(CC2C4)C3)sc2c1CCOC2
Ki (Cannabinoid receptor 1 [1]): > 10000 nM
Ki (Cannabinoid receptor 2 [2]): 263 nM
Ki (Cannabinoid receptor 2 [3]): 120 nM

CCCNC(=O)c1c(NC(=O)C2C(C)(C)C2(C)C)sc2c1CCOC2
Ki (Cannabinoid receptor 1 [1]): > 10000 nM
Ki (Cannabinoid receptor 1 [4]): 191 nM
Ki (Cannabinoid receptor 2 [2]): 4.37 nM
IC50 (Cannabinoid receptor 2 [5]): 1 nM
IC50 (Cannabinoid receptor 2 [6]): 52.5 nM
IC50 (Cannabinoid receptor 2 [7]): > 10000 nM
Ki (Cannabinoid receptor 2 [3]): 91.2 nM

CCCNC(=O)c1c(NC(=O)C23CC4CC(CC(C4)C2)C3)sc2c1CCOC2
Ki (Cannabinoid receptor 1 [1]): > 10000 nM
Ki (Cannabinoid receptor 1 [4]): 525 nM
Ki (Cannabinoid receptor 2 [2]): 20 nM
IC50 (Cannabinoid receptor 2 [5]): 11.2 nM
IC50 (Cannabinoid receptor 2 [6]): 42.7 nM
fraction unbound [8]: < 0.01
IC50 (Cannabinoid receptor 2 [7]): > 10000 nM
Ki (Cannabinoid receptor 2 [3]): 33.9 nM
fraction unbound [9]: < 0.01
